Test results as given in ChEMBL document CHEMBL4422627, “Discovery of potent, orally bioavailable ERK1/2 inhibitors with isoindolin-1-one structure by structure-based drug design” (Eur J Med Chem, 2019).
Each block holds one molecule with its values, some of them ahead of it. Activity calls are given as the source filed them. The rule behind the calls is not given here.

What was measured:
[1] = system: K562; experiment: Antiproliferative activity against human K562 cells after 72 hrs by MTT assay; format: functional, cell-based; details: K562, 72 h
[2] = system: NCM460; experiment: Cytotoxicity against human NCM460 cells assessed as reduction in cell viability at 10000 nM after 72 hrs by MTT assay; format: cell-based; details: ncm460, 72 h, 10 µM
[3] = target: Mitogen-activated protein kinase 1 (Homo sapiens, UniProt P28482); experiment: Inhibition of ERK2 (unknown origin) using […] as substrate after 40 mins by ADP-Glo luminescence assay
Chain of Mitogen-activated protein kinase 1 (P28482 whole entry): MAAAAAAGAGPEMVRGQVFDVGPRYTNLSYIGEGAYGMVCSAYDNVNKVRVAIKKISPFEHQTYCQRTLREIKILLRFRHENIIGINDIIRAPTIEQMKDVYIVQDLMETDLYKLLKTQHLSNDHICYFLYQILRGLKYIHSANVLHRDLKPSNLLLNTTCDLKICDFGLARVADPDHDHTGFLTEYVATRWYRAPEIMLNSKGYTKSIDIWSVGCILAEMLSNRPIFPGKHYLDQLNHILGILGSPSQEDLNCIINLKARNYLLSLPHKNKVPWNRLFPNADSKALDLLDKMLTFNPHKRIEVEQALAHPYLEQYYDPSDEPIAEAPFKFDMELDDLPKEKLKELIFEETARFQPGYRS

[4] = system: HCT-116; experiment: Induction of apoptosis in human HCT116 cells assessed as viable cells at 1 uM after 72 hrs by annexin V-FITC and propidium iodide staining based flow cytometric analysis (reference value: 94.3%); format: functional; details: HCT-116, 72 h, read-out: Activity
In short: (§1)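 HCT116 cells treated with compound, PI-stained, and analysed for apoptosis by flow cytometry; means ± SD of three independent experiments, each condition in triplicate.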

[5] = system: HCT-116; experiment: Cell cycle arrest in human HCT116 cells assessed as accumulation at G2/M phase at 1 uM after 72 hrs by annexin V-FITC and propidium iodide staining based flow cytometric analysis (reference value: 43.5%); format: functional
[6] = system: HCT-116; experiment: Cell cycle arrest in human HCT116 cells assessed as accumulation at G0/G1 phase at 1 uM after 72 hrs by annexin V-FITC and propidium iodide staining based flow cytometric analysis (reference value: 44.3%); format: functional
[7] = system: WM 266-4; experiment: Antiproliferative activity against human WM266.4 cells after 72 hrs by MTT assay; format: functional, cell-based; details: WM 266-4, 72 h
[8] = Toxicity against Balb/c nude mouse xenografted with human HCT116 cells assessed as reduction in body weight at 50 mg/kg, po qd for 30 days and measured every 3 days; format: organism-based; details: in vivo
In short: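 HCT-116 xenograft nude mice dosed at 50 mg/kg orally once daily for 30 days; body weight recorded every 3 days.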

[9] = system: SW626; experiment: Antiproliferative activity against human SW626 cells after 72 hrs by MTT assay; format: functional, cell-based; details: SW626, 72 h
[10] = system: COLO 205; experiment: Antiproliferative activity against human COLO205 cells after 72 hrs by MTT assay; format: functional, cell-based; details: COLO 205, 72 h
[11] = system: HCT-116; experiment: Induction of apoptosis in human HCT116 cells assessed as early apoptotic cells at 1 uM after 72 hrs by annexin V-FITC and propidium iodide staining based flow cytometric analysis (reference value: 3.88%); format: functional; in short: as §1
[12] = system: HCT-116; experiment: Induction of apoptosis in human HCT116 cells assessed as necrotic cells at 1 uM after 72 hrs by annexin V-FITC and propidium iodide staining based flow cytometric analysis (reference value: 0.21%); format: functional; in short: as §1
[13] = target: Mitogen-activated protein kinase 3 (Homo sapiens, UniProt P27361); experiment: Inhibition of ERK1 (unknown origin) using […] as substrate after 40 mins by ADP-Glo luminescence assay
Chain of Mitogen-activated protein kinase 3 (P27361 whole entry): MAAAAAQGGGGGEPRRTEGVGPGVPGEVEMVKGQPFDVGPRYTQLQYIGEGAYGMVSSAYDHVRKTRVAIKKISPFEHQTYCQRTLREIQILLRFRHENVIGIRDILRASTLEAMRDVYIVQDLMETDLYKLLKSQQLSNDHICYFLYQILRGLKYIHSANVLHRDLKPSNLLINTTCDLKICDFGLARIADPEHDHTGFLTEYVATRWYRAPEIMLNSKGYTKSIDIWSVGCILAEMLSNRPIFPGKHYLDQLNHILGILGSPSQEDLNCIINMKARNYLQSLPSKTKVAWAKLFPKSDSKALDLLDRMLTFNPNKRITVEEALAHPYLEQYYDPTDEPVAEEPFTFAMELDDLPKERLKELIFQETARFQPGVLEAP

[14] = system: HCT-116; experiment: Antitumor activity against human HCT116 cells xenografted in Balb/c nude mouse assessed as tumor growth inhibition at 50 mg/kg, po qd for 30 days and measured every 3 days by calliper method relative to control; format: functional; details: HCT-116, po, read-out: TGI
In short: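 Nude mice bearing HCT-116 xenografts; test article given as hydrochloride salt, 50 mg/kg orally once daily for 30 days; efficacy expressed as percent tumor growth inhibition.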

[15] = system: HCT-116; experiment: Antiproliferative activity against human HCT116 cells after 72 hrs by MTT assay; format: functional, cell-based; details: HCT-116, 72 h
[16] = system: HCT-116; experiment: Induction of apoptosis in human HCT116 cells assessed as late apoptotic cells at 1 uM after 72 hrs by annexin V-FITC and propidium iodide staining based flow cytometric analysis (reference value: 1.20%); format: functional; in short: as §1
[17] = target: T1, Mitogen-activated protein kinase; ERK1/ERK2 (Homo sapiens) (UniProt P27361+P28482); experiment: Inhibition of ERK1/2 phosphorylation at Thr202/Tyr204 residues in human HCT116 cells by Western blot analysis; format: cell-based
T1 sequence (P27361 whole entry, looked up): as the sequence (P27361 whole entry) above
T1 sequence (P28482 whole entry, looked up): as the sequence (P28482 whole entry) above
In short: (§2)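 Phosphorylation of ERK1/2 and RSK in HCT116 cells measured by western blot over a range of compound concentrations; means ± SD of three independent experiments, each condition run in triplicate.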

[18] = system: HCT-116; experiment: Induction of apoptosis in human HCT116 cells assessed as increase in condense bright apoptotic nuclei formation at 1 uM by Hoechst 33258 staining-based assay; format: functional, cell-based
In short: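 After compound incubation, HCT116 cells stained with Hoechst 33258 and examined for condensed, bright apoptotic nuclei; n=3 per group.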

[19] = target: T1, Mitogen-activated protein kinase; ERK1/ERK2 (Homo sapiens); experiment: Inhibition of ERK1/2 in human HCT116 cells assessed as reduction in RSK phosphorylation at Thr359/Ser363 residues by Western blot analysis; format: cell-based; in short: as §2
[20] = Cmax in Sprague-Dawley rat at 50 mg/kg, po by LC/MS/MS analysis; format: ADME, organism-based; design: dose 50 mg/kg, route oral; details: in vivo
In short: (§3)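 Sprague-Dawley rats dosed intravenously at 5 mg/kg or orally at 50 mg/kg; pharmacokinetic parameters derived from the plasma concentration data.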

[21] = MRT (0 to t) in Sprague-Dawley rat at 50 mg/kg, po by LC/MS/MS analysis; format: ADME, organism-based; details: in vivo; in short: as §3
[22] = Half life in Sprague-Dawley rat at 50 mg/kg, po by LC/MS/MS analysis; format: ADME, organism-based; details: in vivo; in short: as §3
[23] = AUC (0 to t) in Sprague-Dawley rat at 50 mg/kg, po by LC/MS/MS analysis; format: ADME, organism-based; details: in vivo; in short: as §3
[24] = Oral bioavailability in Sprague-Dawley rat at 50 mg/kg by LC/MS/MS analysis; format: ADME, organism-based; details: in vivo; in short: as §3

IC50 [1]: 3190 nM
IC50 [3]: 0.7 nM
IC50 [9]: 247 nM
IC50 [10]: 194 nM
IC50 [13]: 1.5 nM
IC50 [15]: 155 nM
Structure (SMILES): O=C1c2cc(-c3ccnc(NC4CCOCC4)n3)ccc2CN1C(CO)c1cccc(Cl)c1 (configuration not stated) [listing 1 of 2 here]
Activity [2]: Non-Toxic
viability at 1 µM [4]: 61.3%
Activity [5]: 29.5%
Activity [6]: 58%
IC50 [7]: 260 nM
Activity [8]: Non-Toxic
Activity [11]: 27.7%
Activity [12]: 0.12%
inhibition in vivo at 50 mg/kg [14]: 71%
Activity [16]: 10.4%

IC50 [3]: 36.3 nM
Structure (SMILES): O=C1c2cc(-c3ccnc(Nc4ccncc4)n3)ccc2CN1Cc1cccc(Cl)c1

inhibition [17]: Dose-dependent effect
inhibition [19]: Dose-dependent effect
Structure (SMILES): O=C1c2cc(-c3ccnc(NC4CCOCC4)n3)ccc2CN1C(CO)c1cccc(Cl)c1 (configuration not stated) [listing 2 of 2 here]
Activity [18]: Active

IC50 [3]: 35.6 nM
Structure (SMILES): O=C1c2cc(-c3ccnc(NC4CCOCC4)n3)ccc2CN1Cc1ccc(Cl)cc1

IC50 [1]: 3820 nM
IC50 [3]: 1.2 nM
IC50 [9]: 206 nM
IC50 [10]: 227 nM
IC50 [13]: 4.1 nM
IC50 [15]: 201 nM
Structure (SMILES): Cn1cc(Nc2nccc(-c3ccc4c(c3)C(=O)N(C(CO)c3cccc(Cl)c3)C4)n2)cn1 (configuration not stated)
Activity [2]: Non-Toxic
IC50 [7]: 211 nM

IC50 [3]: 2.9 nM
Structure (SMILES): O=C1c2cc(-c3ccnc(NC4CCOCC4)n3)ccc2CN1Cc1ccc(F)c(Cl)c1

IC50 [3]: 25.6 nM
Structure (SMILES): Cn1ccc(Nc2nccc(-c3ccc4c(c3)C(=O)N(C(CO)c3cccc(Cl)c3)C4)n2)n1 (configuration not stated)

IC50 [1]: 1550 nM
IC50 [3]: 1.6 nM
IC50 [9]: 255 nM
IC50 [10]: 170 nM
IC50 [13]: 3.3 nM
IC50 [15]: 150 nM
Structure (SMILES): O=C1c2cc(-c3ccnc(NC4CCOCC4)n3)ccc2CN1Cc1cccc(Cl)c1
IC50 [7]: 220 nM

IC50 [3]: 17.6 nM
Structure (SMILES): O=C1c2cc(-c3ccnc(NCCO)n3)ccc2CN1C(CO)c1cccc(Cl)c1 (configuration not stated)

IC50 [3]: > 1000 nM
Structure (SMILES): Cn1nccc1Nc1nccc(-c2ccc3c(c2)C(=O)N(Cc2ccccn2)C3)n1

IC50 [3]: 38.4 nM
Structure (SMILES): O=C1c2cc(-c3ccnc(NCCCO)n3)ccc2CN1C(CO)c1cccc(Cl)c1 (configuration not stated)

IC50 [3]: 201 nM
Structure (SMILES): O=C1c2cc(-c3ccnc(NC4CCOCC4)n3)ccc2CN1[C@@H](CO)c1cccc(Cl)c1

IC50 [3]: 93.3 nM
Structure (SMILES): O=C1c2cc(-c3ccnc(Nc4ncco4)n3)ccc2CN1C(CO)c1cccc(Cl)c1 (configuration not stated)

IC50 [3]: > 1000 nM
Structure (SMILES): O=C1c2cc(-c3ccnc(NC4CCNCC4)n3)ccc2CN1C(CO)c1cccc(Cl)c1 (configuration not stated)

IC50 [3]: 5.6 nM
Structure (SMILES): Cn1nccc1Nc1nccc(-c2ccc3c(c2)C(=O)N(Cc2ccc(Cl)c(F)c2)C3)n1

IC50 [3]: 5.4 nM
Structure (SMILES): O=C1c2cc(-c3ccnc(NC4CCOC4)n3)ccc2CN1C(CO)c1cccc(Cl)c1 (configuration not stated)

IC50 [3]: > 1000 nM
Structure (SMILES): Cc1cccc(CN2Cc3ccc(-c4ccnc(Nc5ccnn5C)n4)cc3C2=O)n1

IC50 [3]: > 1000 nM
Structure (SMILES): Cn1nccc1Nc1nccc(-c2ccc3c(c2)C(=O)N(Cc2cccnc2)C3)n1

IC50 [3]: 19.8 nM
Structure (SMILES): Cn1nnnc1Nc1nccc(-c2ccc3c(c2)C(=O)N(C(CO)c2cccc(Cl)c2)C3)n1 (configuration not stated)

IC50 [3]: 7.2 nM
Structure (SMILES): O=C1c2cc(-c3ccnc(NC4CCCCC4)n3)ccc2CN1C(CO)c1cccc(Cl)c1 (configuration not stated)

IC50 [3]: 1.1 nM
Structure (SMILES): Cn1cc(Nc2nccc(-c3ccc4c(c3)C(=O)N([C@H](CO)c3cccc(Cl)c3)C4)n2)cn1

IC50 [1]: 2930 nM
IC50 [3]: 1.9 nM
IC50 [9]: 252 nM
IC50 [10]: 252 nM
IC50 [13]: 3.6 nM
IC50 [15]: 251 nM
Structure (SMILES): Cn1nccc1Nc1nccc(-c2ccc3c(c2)C(=O)N(C(CO)c2cccc(Cl)c2)C3)n1 (configuration not stated)
IC50 [7]: 217 nM

IC50 [3]: 633 nM
Structure (SMILES): Cn1cc(Nc2nccc(-c3ccc4c(c3)C(=O)N([C@@H](CO)c3cccc(Cl)c3)C4)n2)cn1

IC50 [3]: 3.1 nM
Structure (SMILES): O=C1c2cc(-c3ccnc(NC4CCOCC4)n3)ccc2CN1C(CO)c1ccc(Cl)c(Cl)c1 (configuration not stated)

IC50 [3]: 0.8 nM
Structure (SMILES): O=C1c2cc(-c3ccnc(NC4CCOCC4)n3)ccc2CN1[C@H](CO)c1cccc(Cl)c1

IC50 [3]: 11.2 nM
Structure (SMILES): CC(C)Nc1nccc(-c2ccc3c(c2)C(=O)N(C(CO)c2cccc(Cl)c2)C3)n1 (configuration not stated)

IC50 [3]: 30.4 nM
Structure (SMILES): O=C1c2cc(-c3ccnc(NC4CCOCC4)n3)ccc2CN1C(CO)c1ccc(Cl)cc1 (configuration not stated)

IC50 [3]: 17.8 nM
Structure (SMILES): O=C1c2cc(-c3ccnc(NC4CCOCC4)n3)ccc2CN1Cc1ccc(Cl)c(F)c1

IC50 [3]: 22.3 nM
Structure (SMILES): O=C1c2cc(-c3ccnc(Nc4nccs4)n3)ccc2CN1C(CO)c1cccc(Cl)c1 (configuration not stated)

IC50 [1]: 2870 nM
IC50 [3]: 3.5 nM
Structure (SMILES): Cn1nccc1Nc1nccc(-c2ccc3c(c2)C(=O)N(Cc2cccc(Cl)c2)C3)n1

Cmax [20]: 1920 ng/mL
MRT last [21]: 3.4 h
half-life [22]: 3.6 h
AUC(0-t) [23]: 8380 ng·h/mL
bioavailability [24]: 22.5%
Structure (SMILES): Cl.O=C1c2cc(-c3ccnc(NC4CCOCC4)n3)ccc2CN1C(CO)c1cccc(Cl)c1 (configuration not stated)

IC50 [3]: > 1000 nM
Structure (SMILES): O=C1c2cc(-c3ccnc(NC4CCNC4)n3)ccc2CN1C(CO)c1cccc(Cl)c1 (configuration not stated)

IC50 [3]: 2.7 nM
Structure (SMILES): O=C1c2cc(-c3ccnc(NC4CCC(O)CC4)n3)ccc2CN1C(CO)c1cccc(Cl)c1 (configuration not stated)

IC50 [1]: 2740 nM
IC50 [3]: 3.6 nM
IC50 [9]: 209 nM
IC50 [10]: 204 nM
IC50 [13]: 21 nM
IC50 [15]: 148 nM
Structure (SMILES): Cn1cc(Nc2nccc(-c3ccc4c(c3)C(=O)N(Cc3cccc(Cl)c3)C4)n2)cn1
IC50 [7]: 174 nM

IC50 [3]: > 1000 nM
Structure (SMILES): O=C1c2cc(-c3ccnc(Nc4ccc(F)cc4)n3)ccc2CN1Cc1cccc(Cl)c1

Cmax [20]: 747 ng/mL
MRT last [21]: 1.2 h
half-life [22]: 0.37 h
AUC(0-t) [23]: 1280 ng·h/mL
bioavailability [24]: 6.9%
Structure (SMILES): Cl.O=C1c2cc(-c3ccnc(NC4CCOCC4)n3)ccc2CN1Cc1cccc(Cl)c1
